In ChEMBL document CHEMBL3414494 (Eur J Med Chem, 2015):
The source made the active and inactive calls. The rule behind the calls is not given here.

Assays:
Histone deacetylase 3 = Histone deacetylase 3 (Homo sapiens, UniProt O15379); assay: Inhibition of recombinant human HDAC3 expressed in baculovirus infected insect High5 cells using Ac-Lys-Tyr-Lys (epsilon-acetyl)-AMC as substrate after 3 hrs by fluorescence assay
Histone deacetylase 1 = Histone deacetylase 1 (Homo sapiens, UniProt Q13547); assay: Inhibition of recombinant human HDAC1 expressed in baculovirus infected insect High5 cells using Ac-Lys-Tyr-Lys (epsilon-acetyl)-AMC as substrate after 24 hrs by fluorescence assay
Histone deacetylase 2 = Histone deacetylase 2 (Homo sapiens, UniProt Q92769); assay: Inhibition of recombinant human HDAC2 expressed in baculovirus infected insect High5 cells using Ac-Lys-Tyr-Lys (epsilon-acetyl)-AMC as substrate after 24 hrs by fluorescence assay
A549 = assay: Cytotoxicity against human A549 cells assessed as growth inhibition after 72 hrs by MTT assay; format: functional, cell-based; conditions: A549, 72 h
In short: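 A549 human lung adenocarcinoma cells were seeded at 2000–3000 cells/well and held 24 h at 37 °C in 5% CO2. They were then exposed to a range of compound concentrations for 72 h at 37 °C. MTT (5 mg/mL stock) was added for 3 h, the medium was removed, formazan was dissolved in DMSO, and absorbance was read at 550 nm.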

SW-620 = assay: Cytotoxicity against human SW620 cells assessed as growth inhibition after 72 hrs by MTT assay; format: functional, cell-based; conditions: SW-620, 72 h
In short: (§1)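 Cells were seeded at 2000–3000 per well and pre-incubated 24 h at 37 °C, 5% CO2. A concentration range of compound was then added for 72 h. MTT (5 mg/mL) was added for 3 h, the medium removed, and formazan dissolved in DMSO. Absorbance was read at 550 nm as the viable-cell measure.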

[1] = Cytotoxicity against human MKN45 cells assessed as growth inhibition after 72 hrs by MTT assay; format: functional, cell-based; conditions: MKN-45, 72 h; in short: as §1
HepG2 = assay: Cytotoxicity against human HepG2 cells assessed as growth inhibition after 72 hrs by MTT assay; format: functional, cell-based; conditions: HepG2, 72 h; in short: as §1
[2] = Cytotoxicity against human SNU5 cells assessed as growth inhibition after 72 hrs by MTT assay; format: functional, cell-based; conditions: SNU-5, 72 h; in short: as §1
[3] = Cell cycle arrest in human HCT116 cells assessed as accumulation at G2/M phase at 10 to 20 nM after 24 hrs by flow cytometric analysis; format: functional, cell-based; conditions: HCT-116
[4] = Cytotoxicity against human PANC1 cells assessed as growth inhibition after 72 hrs by MTT assay; format: functional, cell-based; conditions: PANC-1, 72 h; in short: as §1
[5] = Cytotoxicity against human Hep3B cells assessed as growth inhibition after 72 hrs by MTT assay; format: functional, cell-based, Hep 3B2; in short: as §1
SJSA-1 = assay: Cytotoxicity against human SJSA1 cells assessed as growth inhibition after 72 hrs by MTT assay; format: functional, cell-based; conditions: SJSA-1, 72 h; in short: as §1
Tubulin (Homo sapiens) = Tubulin (Homo sapiens) (UniProt P68371+Q9H4B7+P0DPH7+P68366+Q13509+Q71U36+P04350+Q3ZCM7+P07437+P68363+Q9BQE3+Q6PEY2+Q13885+Q9BVA1+Q9BUF5); assay: Inhibition of tubulin (unknown origin) polymerization at 10 uM; format: protein-complex assay
[6] = Cytotoxicity against human MHCC97H cells assessed as growth inhibition after 72 hrs by MTT assay; format: functional, cell-based; in short: as §1
[7] = Cytotoxicity against human HCT116 cells assessed as growth inhibition after 72 hrs by MTT assay; format: functional, cell-based; conditions: HCT-116, 72 h; in short: as §1
[8] = Cytotoxicity against human SNU16 cells assessed as growth inhibition after 72 hrs by MTT assay; format: functional, cell-based; conditions: SNU-16, 72 h; in short: as §1

Chain of Histone deacetylase 2 (Q92769 whole entry): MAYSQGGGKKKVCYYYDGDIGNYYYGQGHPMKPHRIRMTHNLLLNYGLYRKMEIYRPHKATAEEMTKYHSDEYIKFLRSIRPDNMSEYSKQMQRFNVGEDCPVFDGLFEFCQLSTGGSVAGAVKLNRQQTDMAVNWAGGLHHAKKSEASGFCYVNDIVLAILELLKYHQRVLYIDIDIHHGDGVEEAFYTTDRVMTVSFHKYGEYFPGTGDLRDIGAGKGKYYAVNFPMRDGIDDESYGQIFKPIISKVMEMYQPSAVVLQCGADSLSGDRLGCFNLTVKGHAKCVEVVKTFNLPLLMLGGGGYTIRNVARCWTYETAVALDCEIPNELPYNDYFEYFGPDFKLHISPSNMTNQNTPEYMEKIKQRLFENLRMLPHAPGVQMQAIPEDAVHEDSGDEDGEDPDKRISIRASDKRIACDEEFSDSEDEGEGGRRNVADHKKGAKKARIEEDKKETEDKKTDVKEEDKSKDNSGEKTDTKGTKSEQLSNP
Chain of Histone deacetylase 1 (Q13547 whole entry): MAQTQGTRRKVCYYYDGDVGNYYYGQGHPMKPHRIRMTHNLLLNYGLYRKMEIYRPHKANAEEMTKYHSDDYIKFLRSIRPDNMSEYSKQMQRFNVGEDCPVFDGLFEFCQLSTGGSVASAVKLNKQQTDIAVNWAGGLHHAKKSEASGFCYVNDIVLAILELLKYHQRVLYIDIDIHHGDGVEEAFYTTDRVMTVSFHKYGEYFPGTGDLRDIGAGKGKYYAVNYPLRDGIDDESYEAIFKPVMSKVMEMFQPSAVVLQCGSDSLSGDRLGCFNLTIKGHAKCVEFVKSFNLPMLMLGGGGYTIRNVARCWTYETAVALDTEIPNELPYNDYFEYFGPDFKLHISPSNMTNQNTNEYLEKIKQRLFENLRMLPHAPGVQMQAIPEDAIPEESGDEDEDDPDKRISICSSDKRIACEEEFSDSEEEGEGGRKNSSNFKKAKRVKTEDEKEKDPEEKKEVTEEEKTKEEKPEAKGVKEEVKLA
Chain of Histone deacetylase 3 (O15379 whole entry): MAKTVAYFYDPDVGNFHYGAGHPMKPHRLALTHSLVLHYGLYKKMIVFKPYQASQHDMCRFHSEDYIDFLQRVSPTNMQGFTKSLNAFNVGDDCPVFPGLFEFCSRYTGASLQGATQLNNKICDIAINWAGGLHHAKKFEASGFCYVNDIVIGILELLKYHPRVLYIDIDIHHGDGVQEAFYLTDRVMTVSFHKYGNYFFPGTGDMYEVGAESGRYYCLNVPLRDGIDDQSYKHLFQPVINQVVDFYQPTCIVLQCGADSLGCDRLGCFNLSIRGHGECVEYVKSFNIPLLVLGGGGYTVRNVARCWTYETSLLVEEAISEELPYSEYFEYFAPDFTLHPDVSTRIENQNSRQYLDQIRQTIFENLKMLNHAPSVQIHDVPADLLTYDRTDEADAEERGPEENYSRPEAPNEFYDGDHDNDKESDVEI

Structure (SMILES): COc1cc2c(c(OC)c1OC)-c1ccc(OC)c(=O)cc1[C@@H](NC(=O)c1ccc(C(=O)Nc3cc(-c4cccs4)ccc3N)cc1)CC2
- IC50 (Histone deacetylase 3): 1.97 µM
- IC50 (Histone deacetylase 1): 2.24 µM
- IC50 (Histone deacetylase 2): 0.38 µM
- IC50 (A549): 740 nM

Structure (SMILES): COc1cc2c(c(OC)c1OC)-c1ccc(OC)c(=O)cc1[C@@H](NCc1ccc(C(=O)Nc3ccccc3N)cc1)CC2
- IC50 (Histone deacetylase 3): 11.2 µM
- IC50 (Histone deacetylase 1): 12.5 µM
- IC50 (SW-620): 2 nM
- IC50 [1]: 2 nM
- IC50 (HepG2): 14 nM
- IC50 [2]: 14 nM
- IC50 (Histone deacetylase 2): 6.73 µM
- Activity [3]: Active
- IC50 [4]: 5 nM
- IC50 [5]: 5 nM
- IC50 (SJSA-1): 9 nM
- IC50 (A549): 106 nM
- inhibition (Tubulin (Homo sapiens)): Active
- IC50 [6]: 43 nM
- IC50 [7]: 5 nM
- IC50 [8]: 2 nM

Structure (SMILES): COc1cc2c(c(OC)c1OC)-c1ccc(OC)c(=O)cc1[C@@H](NC(=O)c1cccc(C(=O)Nc3ccccc3N)c1)CC2
- IC50 (Histone deacetylase 3): 10.8 µM
- IC50 (Histone deacetylase 1): 9.62 µM
- IC50 (Histone deacetylase 2): 4.91 µM
- IC50 (A549): 3430 nM

Structure (SMILES): COc1cc2c(c(OC)c1OC)-c1ccc(OC)c(=O)cc1[C@@H](NCc1cccc(C(=O)Nc3cc(-c4cccs4)ccc3N)c1)CC2
- IC50 (Histone deacetylase 3): 19.7 µM
- IC50 (Histone deacetylase 1): 25.5 µM
- IC50 (Histone deacetylase 2): 5.41 µM
- IC50 (A549): 393 nM

Structure (SMILES): Nc1ccccc1NC(=O)c1ccc(CNc2nccc(-c3cccnc3)n2)cc1 [MOCETINOSTAT]
- IC50 (SW-620): 419 nM
- IC50 [1]: 610 nM
- IC50 (HepG2): 876 nM
- IC50 [2]: 1010 nM
- IC50 [4]: 26800 nM
- IC50 [5]: 823 nM
- IC50 (SJSA-1): 3620 nM
- IC50 (A549): 2080 nM
- IC50 [6]: 4560 nM
- IC50 [7]: 396 nM
- IC50 [8]: 142 nM

Structure (SMILES): COc1cc2c(c(OC)c1OC)-c1ccc(OC)c(=O)cc1[C@@H](NCc1ccc(C(=O)Nc3cc(-c4cccs4)ccc3N)cc1)CC2
- IC50 (Histone deacetylase 3): 1.47 µM
- IC50 (Histone deacetylase 1): 3.32 µM
- IC50 (Histone deacetylase 2): 0.27 µM
- IC50 (A549): 1040 nM

Structure (SMILES): COc1cc2c(c(OC)c1OC)-c1ccc(OC)c(=O)cc1[C@@H](NC(=O)c1cccc(C(=O)Nc3cc(-c4cccs4)ccc3N)c1)CC2
- IC50 (Histone deacetylase 3): 1.49 µM
- IC50 (Histone deacetylase 1): 1.5 µM
- IC50 (SW-620): 4 nM
- IC50 [1]: 2 nM
- IC50 (HepG2): 20 nM
- IC50 [2]: 119 nM
- IC50 (Histone deacetylase 2): 0.19 µM
- Activity [3]: Active
- IC50 [4]: 19 nM
- IC50 [5]: 10 nM
- IC50 (SJSA-1): 27 nM
- IC50 (A549): 2790 nM
- inhibition (Tubulin (Homo sapiens)): Active
- IC50 [6]: 339 nM
- IC50 [7]: 39 nM
- IC50 [8]: 5 nM

Structure (SMILES): COc1cc2c(c(OC)c1OC)-c1ccc(OC)c(=O)cc1[C@@H](NC(=O)c1ccc(C(=O)Nc3ccccc3N)cc1)CC2
- IC50 (Histone deacetylase 3): 12.1 µM
- IC50 (Histone deacetylase 1): 15.9 µM
- IC50 (Histone deacetylase 2): 10.4 µM
- IC50 (A549): 1620 nM

Structure (SMILES): COc1cc2c(c(OC)c1OC)-c1ccc(OC)c(=O)cc1[C@@H](NC(C)=O)CC2 [COLCHICINE]
- IC50 (Histone deacetylase 3): > 50.1 µM
- IC50 (Histone deacetylase 1): > 50.1 µM
- IC50 (SW-620): 5 nM
- IC50 [1]: 2 nM
- IC50 (HepG2): 27 nM
- IC50 [2]: 34 nM
- IC50 (Histone deacetylase 2): > 50.1 µM
- Activity [3]: Active
- IC50 [4]: 21 nM
- IC50 [5]: 14 nM
- IC50 (SJSA-1): 8 nM
- IC50 (A549): 105 nM
- IC50 [6]: 110 nM
- IC50 [7]: 40 nM
- IC50 [8]: 5 nM

Structure (SMILES): COc1cc2c(c(OC)c1OC)-c1ccc(OC)c(=O)cc1[C@@H](NCc1cccc(C(=O)Nc3ccccc3N)c1)CC2
- IC50 (Histone deacetylase 3): > 34.4 µM
- IC50 (Histone deacetylase 1): > 34.4 µM
- IC50 (Histone deacetylase 2): > 34.4 µM
- IC50 (A549): 354 nM
- inhibition (Tubulin (Homo sapiens)): Active
